In ChEMBL document CHEMBL2150857, “Design, synthesis and biological evaluation of 5-hydroxy, 5-substituted-pyrimidine-2,4,6-triones as potent inhibitors of gelatinases MMP-2 and MMP-9” (Eur J Med Chem, 2012) one finds IC50 and inhibition data, which are given here for 16 compounds.

pIC50: −log10 of the molar value.

Experiment [1] deals with T1, 72 kDa type IV collagenase (Homo sapiens, UniProt P08253). As to the kind of experiment: Inhibition of MMP2 using Mca-Pro-Leu-Gly-Leu-Dpa-Ala-Arg as substrate incubated for 30 mins prior to substrate addition measured after 3 hrs by fluorimetric assay. In short, it runs like this: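 It is preincubated with inhibitor at 25 °C for 30 min. Substrate is added from a 25 μM solution and incubated 3 h at 37 °C. Acetic acid quench, fluorescence ex 340/em 405 nm. IC50 from 6 concentrations in triplicate, two runs.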
Target sequence in this assay (P08253 whole entry): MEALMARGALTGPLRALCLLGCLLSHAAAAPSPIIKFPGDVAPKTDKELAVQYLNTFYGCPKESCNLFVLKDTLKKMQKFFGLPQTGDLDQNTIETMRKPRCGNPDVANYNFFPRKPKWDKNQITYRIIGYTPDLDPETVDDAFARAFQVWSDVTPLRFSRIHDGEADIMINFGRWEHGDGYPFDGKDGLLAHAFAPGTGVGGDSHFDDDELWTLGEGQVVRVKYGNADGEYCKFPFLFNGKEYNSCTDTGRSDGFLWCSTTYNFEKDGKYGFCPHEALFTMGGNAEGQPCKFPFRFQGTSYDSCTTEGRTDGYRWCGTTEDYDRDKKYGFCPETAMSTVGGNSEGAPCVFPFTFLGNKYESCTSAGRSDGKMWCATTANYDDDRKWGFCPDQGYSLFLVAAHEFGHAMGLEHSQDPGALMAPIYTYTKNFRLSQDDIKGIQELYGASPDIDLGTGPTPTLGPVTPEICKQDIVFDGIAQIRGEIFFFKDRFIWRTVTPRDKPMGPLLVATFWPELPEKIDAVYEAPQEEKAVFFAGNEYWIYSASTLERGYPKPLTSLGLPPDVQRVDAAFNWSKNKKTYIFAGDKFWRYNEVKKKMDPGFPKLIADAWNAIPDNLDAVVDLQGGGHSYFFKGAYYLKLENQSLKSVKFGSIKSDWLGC

In experiment [2] the target is T2, Neutrophil collagenase (Homo sapiens, UniProt P22894). Put plainly: Inhibition of recombinant MMP8 catalytic site using Mca-Pro-Leu-Gly-Leu-Dpa-Ala-Arg as substrate incubated for 30 mins prior to substrate addition measured after 3 hrs by fluorimetric assay. In a few lines: (§1)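 Recombinant catalytic-domain MMP-8 or MMP-9 (500 pM enzyme solution) is used in Tris-HCl 0.1 M pH 7.5, 0.1 M NaCl, 10 mM CaCl2, 0.05% Brij35, 1 mM APMA. Preincubated with inhibitor 30 min at 25 °C, then substrate (25 μM solution) 3 h at 37 °C. Acetic acid stop, fluorescence 340/405 nm. IC50 from six concentrations in triplicate, run twice.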
Target sequence in this assay (P22894 whole entry): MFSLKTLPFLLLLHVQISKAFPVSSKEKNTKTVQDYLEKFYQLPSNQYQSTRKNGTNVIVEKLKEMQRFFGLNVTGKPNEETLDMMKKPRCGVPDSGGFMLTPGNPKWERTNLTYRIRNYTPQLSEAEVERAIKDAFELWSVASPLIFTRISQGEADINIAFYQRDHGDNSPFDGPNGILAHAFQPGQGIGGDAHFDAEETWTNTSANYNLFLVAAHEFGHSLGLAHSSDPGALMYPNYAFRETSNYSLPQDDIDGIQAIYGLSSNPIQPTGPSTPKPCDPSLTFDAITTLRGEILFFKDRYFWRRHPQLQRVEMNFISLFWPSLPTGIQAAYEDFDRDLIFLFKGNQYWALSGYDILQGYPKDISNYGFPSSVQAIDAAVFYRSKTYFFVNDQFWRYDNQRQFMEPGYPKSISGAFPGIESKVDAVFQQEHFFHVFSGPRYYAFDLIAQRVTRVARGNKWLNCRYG

The target in experiment [3] is T3, Matrix metalloproteinase-9 (Homo sapiens, UniProt P14780). Put plainly: Inhibition of recombinant MMP9 catalytic site using Mca-Pro-Leu-Gly-Leu-Dpa-Ala-Arg as substrate incubated for 30 mins prior to substrate addition measured after 3 hrs by fluorimetric assay. In short, it runs like this:
as §1

Experiment [4] deals with T2, Neutrophil collagenase. Put plainly: Inhibition of recombinant MMP8 catalytic site using Mca-Pro-Leu-Gly-Leu-Dpa-Ala-Arg as substrate at 100 uM incubated for 30 mins prior to substrate addition measured after 3 hrs by fluorimetric assay. In a few lines:
(§2)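 Percent inhibition against control at a single concentration is measured on recombinant catalytic-domain MMP-8 or MMP-9 (500 pM enzyme solution). Tris-HCl 0.1 M pH 7.5 buffer with NaCl, CaCl2, Brij35, 1 mM APMA. Compound and enzyme 30 min at 25 °C, then substrate (25 μM solution) 3 h at 37 °C. Acetic acid stop, fluorescence 340/405 nm.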
Target sequence in this assay (P22894 101-467 limits assumed): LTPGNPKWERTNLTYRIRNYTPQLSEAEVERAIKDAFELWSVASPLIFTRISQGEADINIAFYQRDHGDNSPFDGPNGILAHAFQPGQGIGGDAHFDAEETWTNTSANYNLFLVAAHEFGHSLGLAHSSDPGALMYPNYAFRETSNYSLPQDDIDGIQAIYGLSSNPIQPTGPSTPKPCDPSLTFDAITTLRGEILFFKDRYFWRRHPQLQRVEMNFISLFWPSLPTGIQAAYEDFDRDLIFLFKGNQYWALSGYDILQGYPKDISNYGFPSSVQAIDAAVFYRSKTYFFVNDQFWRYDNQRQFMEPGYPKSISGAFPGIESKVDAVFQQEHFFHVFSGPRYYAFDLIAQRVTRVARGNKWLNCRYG

For experiment [5], the target named is T3, Matrix metalloproteinase-9. As to the kind of experiment: Inhibition of recombinant MMP9 catalytic site using Mca-Pro-Leu-Gly-Leu-Dpa-Ala-Arg as substrate at 100 uM incubated for 30 mins prior to substrate addition measured after 3 hrs by fluorimetric assay. In a few lines: as §2
Experiment [6] concerns the target T1, 72 kDa type IV collagenase. Put plainly: Inhibition of MMP2 using Mca-Pro-Leu-Gly-Leu-Dpa-Ala-Arg as substrate at 100 uM incubated for 30 mins prior to substrate addition measured after 3 hrs by fluorimetric assay. In short, it runs like this: (§3)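 Buffer: Tris-HCl 0.1 M pH 7.5, 0.1 M NaCl, 10 mM CaCl2, 0.05% Brij35, 1 mM APMA. Compound and enzyme 30 min at 25 °C, then substrate (25 μM solution) 3 h at 37 °C. Acetic acid quench, fluorescence ex 340/em 405 nm.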
Target sequence in this assay (P08253 110-660 limits assumed): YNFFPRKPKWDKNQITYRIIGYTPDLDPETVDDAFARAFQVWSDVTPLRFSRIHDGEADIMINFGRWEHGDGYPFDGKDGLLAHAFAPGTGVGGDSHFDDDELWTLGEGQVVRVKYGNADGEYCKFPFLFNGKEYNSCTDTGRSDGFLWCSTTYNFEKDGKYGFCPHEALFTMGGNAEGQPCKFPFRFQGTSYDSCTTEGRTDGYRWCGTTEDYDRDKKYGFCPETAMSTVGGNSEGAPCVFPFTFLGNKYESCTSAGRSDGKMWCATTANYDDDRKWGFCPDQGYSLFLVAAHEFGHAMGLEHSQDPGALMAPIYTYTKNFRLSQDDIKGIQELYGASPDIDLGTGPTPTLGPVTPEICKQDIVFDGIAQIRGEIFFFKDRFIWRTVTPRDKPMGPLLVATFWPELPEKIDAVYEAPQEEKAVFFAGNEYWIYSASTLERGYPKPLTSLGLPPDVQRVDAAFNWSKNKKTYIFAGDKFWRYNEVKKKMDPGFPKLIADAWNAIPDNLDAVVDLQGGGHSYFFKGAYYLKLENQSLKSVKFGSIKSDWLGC

Experiment [7] deals with T1, 72 kDa type IV collagenase. As to the kind of experiment: Inhibition of MMP2 using Mca-Pro-Leu-Gly-Leu-Dpa-Ala-Arg as substrate at 10 uM incubated for 30 mins prior to substrate addition measured after 3 hrs by fluorimetric assay. In short, it runs like this:
as §3
Target sequence in this assay (P08253 110-660 limits assumed): as above

Experiment [8] has as its target T3, Matrix metalloproteinase-9. Put plainly: Inhibition of recombinant MMP9 catalytic site using Mca-Pro-Leu-Gly-Leu-Dpa-Ala-Arg as substrate at 10 uM incubated for 30 mins prior to substrate addition measured after 3 hrs by fluorimetric assay. In a few lines:
as §2

T3 sequence (P14780 whole entry): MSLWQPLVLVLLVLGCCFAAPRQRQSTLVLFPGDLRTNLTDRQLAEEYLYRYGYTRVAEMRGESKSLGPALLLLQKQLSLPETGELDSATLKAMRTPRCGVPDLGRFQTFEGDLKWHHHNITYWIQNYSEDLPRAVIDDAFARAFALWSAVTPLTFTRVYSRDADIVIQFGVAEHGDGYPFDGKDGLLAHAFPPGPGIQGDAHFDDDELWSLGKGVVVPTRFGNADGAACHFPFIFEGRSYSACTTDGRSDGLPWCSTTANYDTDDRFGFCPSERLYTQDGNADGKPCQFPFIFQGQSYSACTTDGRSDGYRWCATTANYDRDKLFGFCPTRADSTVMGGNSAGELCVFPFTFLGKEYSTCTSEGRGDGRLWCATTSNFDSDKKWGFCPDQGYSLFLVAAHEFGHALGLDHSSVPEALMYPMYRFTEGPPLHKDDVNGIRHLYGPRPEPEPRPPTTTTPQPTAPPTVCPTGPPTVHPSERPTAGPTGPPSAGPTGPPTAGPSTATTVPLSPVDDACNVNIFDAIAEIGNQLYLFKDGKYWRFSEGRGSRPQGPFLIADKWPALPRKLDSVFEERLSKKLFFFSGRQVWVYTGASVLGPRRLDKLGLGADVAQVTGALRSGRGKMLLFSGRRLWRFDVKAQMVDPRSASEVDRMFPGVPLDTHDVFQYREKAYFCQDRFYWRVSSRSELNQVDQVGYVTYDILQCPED

What is called pIC50 is the IC50 on a negative log10 scale, so that one unit is a factor of ten. With `O=C1NC(=O)C(O)(CC(=O)c2ccc(-c3cccc([N+](=O)[O-])c3)cc2)C(=O)N1`, the negative logarithm of the IC50 (pIC50) was 5.09 in experiment [1], 5.59 in experiment [2] and 4.56 in experiment [3].

As a reminder, the inhibition is the relative decrease from the control value, in per cent. With `CC(=O)C(c1ccc(-c2ccccc2)cc1)C1(O)C(=O)NC(=O)NC1=O` (centres undefined), the inhibition in experiment [4] was 71%; in experiment [5], 28%; in experiment [6] it was 38%.

In experiment [7], `O=C1NC(=O)C(O)(CC(=O)c2ccccc2)C(=O)N1` registered an inhibition of 0%.

On to `O=C1NC(=O)C(O)(CC(=O)c2ccc([N+](=O)[O-])cc2)C(=O)N1`, for which the pIC50 in experiment [2] was 4.20. For the same compound, the inhibition in experiment [7] is 0%; in experiment [8], 8%.

As for `CN(C)C(=O)c1ccc(-c2ccc(C(=O)CC3(O)C(=O)NC(=O)NC3=O)cc2)cc1`, the negative logarithm of the IC50 (pIC50) is 5.87 in experiment [1], 5.69 in experiment [2] and 5.52 in experiment [3].

For `CC(=O)c1ccc(-c2ccc(C(=O)CC3(O)C(=O)NC(=O)NC3=O)cc2)cc1`, the pIC50 in experiment [1] is 7.52; in experiment [2], 6.96; in experiment [3], 6.77.

With `O=C1NC(=O)C(O)(CC(=O)c2ccc(-c3ccc(Cl)cc3)cc2)C(=O)N1`, the results for the pIC50 in experiment [1], in experiment [2] and in experiment [3] were 6.56, 6.57 and 7.18, respectively.

Take `O=C1NC(=O)C(O)(CC(=O)c2ccc(-c3ccc(CO)cc3)cc2)C(=O)N1`: the values for the pIC50 in experiment [1], in experiment [2] and in experiment [3] were 6.83, 6.68 and 6.25, respectively.

Consider `CSc1ccc(-c2ccc(C(=O)CC3(O)C(=O)NC(=O)NC3=O)cc2)cc1`, for which the negative-log IC50 (pIC50) in experiment [1] was 6.92; in experiment [2], 6.50; in experiment [3] it was 7.07.

As to `O=C1NC(=O)C(O)(CC(=O)c2ccc(-c3ccc(OC(F)(F)F)cc3)cc2)C(=O)N1`, the values for the pIC50 in experiment [1], in experiment [2] and in experiment [3] were 6.84, 6.15 and 7.68, respectively.

For the compound `O=C1NC(=O)C(O)(CC(=O)c2ccc(C(F)(F)F)cc2)C(=O)N1`, the inhibition in experiment [8] worked out at 11%.

Turning to `O=C1NC(=O)C(O)(CC(=O)c2ccc(-c3ccsc3)cc2)C(=O)N1`, the negative logarithm of the IC50 (pIC50) was 6.74 in experiment [1], 6.82 in experiment [2] and 6.80 in experiment [3].

Turning to `CS(=O)(=O)c1ccc(-c2ccc(C(=O)CC3(O)C(=O)NC(=O)NC3=O)cc2)cc1`, the negative-log IC50 (pIC50) is 7.24 in experiment [1], 7.18 in experiment [2] and 6.19 in experiment [3].

For `COc1ccc(-c2ccc(C(=O)CC3(O)C(=O)NC(=O)NC3=O)cc2)cc1`, the pIC50 is 6.92 in experiment [1], 6.74 in experiment [2] and 6.85 in experiment [3].

For the compound `O=C(Cc1ccc(-c2ccccc2)cc1)CC1(O)C(=O)NC(=O)NC1=O`, the inhibition in experiment [4] worked out at 26%; in experiment [5], 21%; in experiment [6], 10%.

`Cc1ccc(-c2ccc(C(=O)CC3(O)C(=O)NC(=O)NC3=O)cc2)cc1`: the negative-log IC50 (pIC50) in experiment [1] is 6.52; in experiment [2] it was 6.47; in experiment [3], 6.99.
